Screening results (PubChem BioAssay)
M4 ag – human M4 muscarinic receptor agonists, primary screen, CHO-K1 cells, Fluo-8 calcium fluorescence; Muscarinic acetylcholine receptor M4 (Homo sapiens), P08173; CHO-K1 hM4/Gqi5; vehicle 0%, full acetylcholine response 100%; activation, % at 3 µM; 360,000 tested, 0.14% active;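 active means activation above the run mean over all test wells plus 3 SD, cut at about 32% in these data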;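 further: peak over basal fluorescence ratio per well then scaled between controls; 0% = DMSO wells and 100% = acetylcholine at EC100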
Target sequence (P08173 whole entry, looked up): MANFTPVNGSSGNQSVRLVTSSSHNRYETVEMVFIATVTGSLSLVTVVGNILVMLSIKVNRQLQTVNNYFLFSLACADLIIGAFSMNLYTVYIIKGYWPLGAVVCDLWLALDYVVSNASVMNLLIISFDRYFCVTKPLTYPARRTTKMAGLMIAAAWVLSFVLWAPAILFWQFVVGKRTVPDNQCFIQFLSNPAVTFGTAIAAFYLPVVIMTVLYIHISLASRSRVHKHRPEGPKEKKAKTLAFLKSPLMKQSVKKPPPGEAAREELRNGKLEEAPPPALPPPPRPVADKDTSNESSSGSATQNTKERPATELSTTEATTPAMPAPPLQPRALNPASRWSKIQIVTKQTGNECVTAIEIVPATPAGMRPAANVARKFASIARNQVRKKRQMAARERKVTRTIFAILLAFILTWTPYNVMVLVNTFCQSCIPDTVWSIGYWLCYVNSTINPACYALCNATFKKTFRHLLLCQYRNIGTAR
M4 antag – human M4 muscarinic receptor antagonists, primary screen, CHO cells, Fluo-8 calcium fluorescence. CHO-hM4 cells, ACh EC80. inhibition, % at 3 µM. 360,000 tested, 0.73% active;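 active means inhibition above its plate's cutoff, the mean inhibition of sample wells plus 3 SD, cut at about 27% in these data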;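 further: 0% = acetylcholine EC80 with DMSO and 100% = DMSO without agonist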
M5 PAM – human M5 muscarinic receptor positive allosteric modulators, primary screen, CHO-K1 cells, Fluo-8 calcium fluorescence. Muscarinic acetylcholine receptor M5 (Homo sapiens), P08912. CHO-K1 hM5, ACh EC20 PAM; 0% = ACh EC20, 100% = ACh EC100. activation, % at 3 µM. 360,000 tested, 0.3% active. AID 624038, 2012;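 active means activation above the run cutoff, the mean activation of all test compounds plus 3 SD, cut at about 18% in these data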
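System: CHO-K1 cell line with stable human muscarinic M5 receptor expression | Also added: EC20 acetylcholine as agonist stimulus | Compound: One concentration, 3 µM final (nominal) | Timing: Fluo-8 loading 80 min at 37 °C plus 30 min room temperature | Measured by: Fluo-8 calcium dye fluorescence, kinetic read | Read-out basis: % activation, ACh-normalized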
CHRM4 PAM – human M4 muscarinic receptor positive allosteric modulators, primary screen, CHO-K1 cells, Fluo-8 calcium fluorescence; Muscarinic acetylcholine receptor M4 (Homo sapiens), P08173; CHO-K1 hM4/Gqi5, ACh EC20; 0% = ACh EC20, 100% = maximal ACh; activation, % at 3 µM; 360,000 tested, 0.4% active;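 active means activation above its plate's cutoff, the mean activation of sample wells plus 3 SD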
M5 antag – human M5 muscarinic receptor antagonists, primary screen, CHO cells, Fluo-8 calcium fluorescence; 360,000 tested, 0.59% active; Muscarinic acetylcholine receptor M5 (Homo sapiens), P08912; inhibition, % at 3 µM; CHO-hM5 cells, ACh EC80;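 active means inhibition above a per-plate cutoff, the mean of that plate's test compounds plus 3 SD, cut at about 27% in these data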;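 further: 0% = acetylcholine EC80 with DMSO and 100% = DMSO without agonist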
M5 ag – human M5 muscarinic receptor agonists, primary screen, CHO-K1 cells, Fluo-8 calcium fluorescence | CHO-K1 hM5 cells; 0% DMSO wells, 100% maximal acetylcholine response | 360,000 tested, 0.19% active | AID 624037, 2012 | activation, % at 3 µM | Muscarinic acetylcholine receptor M5 (Homo sapiens), P08912;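 active means activation above the run's mean over test compounds plus 3 SD, cut at about 23% in these data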;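 further: signal is peak over basal fluorescence ratio across the kinetic read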
An asterisk follows results filed as active; + = active, no number; ! = not active in a repeat. Most compounds without a hit are left out; they make up all but 1.8% or so of the library.

SMILES	M4 ag	M4 antag	M5 PAM	CHRM4 PAM	M5 antag	M5 ag
CCn1cc(C(=O)N(C)c2cc(C)ccc2OC)c2cc(OC)c(OC)cc2c1=O	2.6	-10.2	-0.1	1.6	5.8	-1.6
COc1ccccc1C(=O)NC(=O)COC(=O)c1cc[n+]([O-])cc1	1.1	4.0	0.1	5.1	7.0	4.0
CCOc1ccc(S(=O)(=O)NC(Cc2c[nH]c3ccccc23)C(=O)O)cc1 (stereo unspecified)	-0.2	4.8	-0.8	0.7	10.7	0.2
S=C(NCc1ccco1)Nc1ccc(Cl)c(Cl)c1	16.1	8.5	-13.7	-15.1	24.7	4.1
CCCC(=O)N1CCC1(C)C(=O)Nc1ccc2c(c1)OCCO2 (stereo unspecified)	0.9	-13.3	6.3	3.1	-3.0	-0.1
CNCCCC1c2ccccc2C=Cc2ccccc21	4.1	91.2*	-18.9	-17.6	98.7*	-0.3
COc1ccc(CC(=O)OCC(=O)N2CCc3ccccc32)cc1OC	5.7	-15.3	-10.7	7.1	0.1	1.1
Cn1c(N)c(C(=O)/C=C/c2ccccc2)c(=O)[nH]c1=O	0.3	-4.4	-18.8	-0.1	46.8*	-7.5
O=C(C[n+]1cc(-c2ccc(F)cc2)n2c1CCC2)N1c2ccccc2Sc2ccccc21	1.0	80.7*	-18.8	-16.9	97.1*	-8.0
CCC(C)Sc1cc(-c2nc3ccccn3c2NC2CCCCC2)ccc1OC (stereo unspecified)	4.8	54.5*!	-19.3	-9.3	14.1	-4.8
CCN(CC)CC#CC(O)(c1ccccc1)c1ccccc1	0.3	88.5*	-16.4	-24.3	98.1*	-11.3
O=c1c(-c2cc3ccccc3[nH]2)nc2ccccc2n1C(CCc1ccccc1)c1nc2ccccc2[nH]1 (stereo unspecified)	2.3	1.2	-1.4	-3.9	-7.1	2.7
Cc1cc(C)c2nc(N3CCCC(C(=O)NC4CCCC4)C3)sc2c1 (stereo unspecified)	-0.1	9.4	7.7	6.1	3.8	-2.6
O=C(Nc1ccnn1C1CCN(C(=O)c2cccc(C(F)(F)F)c2)CC1)C1CC1	2.3	-7.8	0.8	21.3*	11.0	-2.6
O=C(NC1CC1)C1CCN(C2CCN(C(=O)/C=C/c3cccc(F)c3F)CC2)CC1	0.5	-11.3	2.6	8.9	5.4	-5.0
O=C(NCc1ccco1)/C(=C/c1ccc(Br)cc1)NC(=O)c1ccco1	0.2	-3.2	-0.6	-7.5	-8.1	-1.4
C[C@@H]1CCCCO[C@@H](CN(C)S(=O)(=O)c2ccc(Cl)cc2)[C@@H](C)CN([C@H](C)CO)C(=O)c2cc(N(C)C)ccc2O1	0.5	-21.5	5.3	18.1*	1.3	-1.1
COc1ccc(OC)c(-c2csc(NC(=O)Cc3ccccc3OC)n2)c1	3.7	-20.5	1.5	-4.9	3.1	-5.6
Cc1c(C(=O)O)sc(=S)n1-c1ccccc1	1.8	-4.8	-0.6	19.7*	10.6	-0.1
Cc1noc(C)c1C(=O)Nc1nnc(-c2ccccc2)s1	3.4	-2.1	-1.6	3.8	0.0	0.8
COc1cc(/C=N/NC(=O)c2cccc(C)c2)ccc1OCC(=O)Nc1ccccc1	8.6	-5.4	2.3	-7.5	-1.2	1.5
COc1ccc(NC(=O)C2CCCN(S(=O)(=O)c3ccccc3)C2)c(OC)c1 (stereo unspecified)	3.0	3.2	3.4	-5.2	-14.5	-0.4
CCc1ccc(NC(=O)C2CCN(S(=O)(=O)c3ccc4c(c3)NC(=O)C(C)S4)CC2)cc1 (stereo unspecified)	9.8	9.8	-15.8	-16.4	33.6*	-3.3
Cc1cc(NC(=O)CSc2ccc3nnc(CCNC(=O)c4ccccc4)n3n2)no1	0.9	-3.0	-3.9	30.4*	0.6	-7.4
Cc1ccc(CNc2nc(NCc3ccccc3)nc3ccsc23)c(C)c1	22.2	28.2*	-17.7	-13.1	28.1*	9.4
SMILES	M4 ag	M4 antag	M5 PAM	CHRM4 PAM	M5 antag	M5 ag
CCOc1ccc(NS(=O)(=O)c2ccc(NC(=S)NC(=O)C(C)C)cc2)cc1	7.1	0.2	0.6	0.0	5.6	12.4
c1ccc(C(CN2CCCCC2)Oc2ccccn2)cc1 (stereo unspecified)	3.4	35.0*	-39.1	-17.0	24.5	-10.8
COCCN(C(=O)COC(=O)c1ccc(C=O)cc1)c1c(N)n(Cc2ccccc2)c(=O)[nH]c1=O	0.8	2.5	-1.7	-0.7	0.5	-2.4
CC(CN(C)C)CN1c2ccccc2Sc2ccccc21 (stereo unspecified)	9.1	82.1*	-19.0	-18.0	97.9*	1.2
Cc1ccc(NC(=O)Nc2cc(C(F)(F)F)c[nH]c2=O)cc1	1.6	8.0	-1.8	-3.5	8.2	-3.9
Cc1ccc(S(=O)(=O)N2C=CC(C(F)(F)F)=NCC2)cc1	1.5	-14.2	-4.8	18.4*	0.1	1.6
CC(O)[C@H]1CNC(=O)C(=O)N1CCc1cc(C(F)(F)F)cc(C(F)(F)F)c1 (stereo partly specified)	0.9	-2.5	-17.4	2.6	42.5*	-5.3
CCCCn1c(-c2ccc([N+](=O)[O-])cc2)n[nH]c1=S	0.7	95.4*	-20.5	-24.2	46.0*	-7.3
CCCCNc1c(-c2ccc(OC)c(SC(C)CC)c2)nc2ccc(Cl)cn12 (stereo unspecified)	5.3	5.3	-7.6	-3.9	9.4	-4.7
CCOC(=O)[C@H]1[C@H]2COc3ccc(C)cc3[C@@H]2N2C(=O)c3cc(OC)c(OC)cc3NC(=O)[C@@]12C	2.3	-25.9	-6.2	19.4	-1.7	3.1
CC1(C)Cc2c(ccc3ccccc23)C2=C(C(=O)N3CCCC3)C(=O)C(=O)N21	-2.1	-4.4	-2.4	17.8*	17.3	7.1
CCCn1c(-c2ccncc2)n[nH]c1=S	2.2	-3.9	21.9*	6.9	-0.5	1.4
O=C(NC(=S)Nc1ccc(F)c([N+](=O)[O-])c1)c1ccccc1F	0.0	2.9	-7.8	-3.5	7.8	-6.6
NS(=O)(=O)c1ccc(NC(=O)CSc2n[nH]c(=O)n2C2CC2)cc1	0.5	-5.6	-2.3	8.8	10.5	3.9
COc1ccc(CC(=O)NC(=S)Nc2cccc(CO)c2)cc1	15.1	1.1	4.2	2.5	-7.2	31.1*
NCCc1nnc(SCc2ccccc2Cl)o1	0.4	4.5	3.0	-6.0	3.1	-1.9
